According to ChEMBL document CHEMBL1157841, “Stilbene analogs as inducers of apolipoprotein-I transcription” (Eur J Med Chem, 2010):

Experiments:
Caco-2 [1] = test: Induction of human ApoA-1 gene expression in human Caco-2 cells co-transfected with luc-beta-galactosidase after 48 hrs assessed as luciferase activity by luminometer relative to control; type: functional
Outline: (§1)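 Caco-2 cells stably carrying an ApoA-I promoter–luciferase reporter (co-transfected with pRSV-β-galactosidase as transfection control; selected in MEM with 20% calf serum and 0.5 mg/mL G418). Cells seeded, 24 h at 37 °C in 5% CO2, then starved 24 h in 0.5% FBS selection medium. Compounds added at 15 µM in 0.01% DMSO for 48 h. Cells lysed, luciferase read by luminometer and normalized to Bradford protein. Fold induction is taken against untreated cells and against resveratrol, which is run in each experiment.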

Caco-2 [2] = test: Induction of human ApoA-1 gene expression in human Caco-2 cells co-transfected with luc-beta-galactosidase after 48 hrs assessed as luciferase activity by luminometer relative to resveratrol; type: functional; outline: as §1
Caco-2 [3] = test: Cytotoxicity against human Caco-2 cells; type: cell-based
Caco-2 [4] = test: Induction of human ApoA-1 gene expression in human Caco-2 cells co-transfected with luc-beta-galactosidase at 15 uM after 48 hrs assessed as luciferase activity by luminometer relative to control; type: functional; outline: as §1

| Compound | fold change (FC) (Caco-2 [1]) | fold change (FC) (Caco-2 [2]) | Activity (Caco-2 [3]) | fold change (FC) (Caco-2 [4]) |
| --- | --- | --- | --- | --- |
| O=S(=O)(Nc1ccc(O)cc1)c1ccc(O)cc1 | 1.3 | 0.4 |  |  |
| Oc1ccc(-c2nnc(-c3cccc(O)c3)o2)cc1 | 3.7 | 0.9 | Non-toxic |  |
| Oc1cccc(-c2nnc(-c3ccccc3)o2)c1 | 2.2 | 0.6 | Non-toxic |  |
| OCc1cccc(-c2nnc(-c3ccc(O)cc3)o2)c1 | 1.4 | 0.5 | Non-toxic |  |
| CC(=O)Nc1cc(O)ccc1/C=C/c1ccc(O)cc1 | 0.9 | 0.3 |  |  |
| CS(=O)(=O)c1cc(O)ccc1/C=C/c1ccc(O)cc1 | 2 | 0.7 |  |  |
| O=[N+]([O-])c1cc(O)ccc1/C=C/c1ccc(O)cc1 | 9.4 | 2.8 |  |  |
| COc1cc(O)ccc1/C=C/c1ccc(O)cc1 | 12.5 | 4.6 |  |  |
| OCc1cc(O)ccc1/C=C/c1ccc(O)cc1 | 2 | 0.5 |  |  |
| CN(C)C(=O)c1cc(O)ccc1/C=C/c1ccc(O)cc1 | 1.1 | 0.2 |  |  |
| Nc1cc(O)ccc1/C=C/c1ccc(O)cc1 | 3.2 | 0.9 |  |  |
| CCOC(=O)c1cc(/C=C/c2ccc(O)cc2)ccc1O | 1.1 | 0.4 |  |  |
| NC(=O)c1cc(/C=C/c2ccc(O)cc2)ccc1O | 2.7 | 0.7 |  |  |
| O=C(Nc1ccccc1)c1ccc(O)cc1 | 1.7 | 0.5 |  |  |
| O=C(O)c1cc(/C=C/c2ccc(O)cc2)ccc1O | 1.2 | 0.4 |  |  |
| Oc1ccc(/C=C/c2ccc(O)nc2)cc1 | 1.1 | 0.4 |  |  |
| Oc1ccc(-c2nnc(-c3ccccc3)o2)cc1 | 1.9 | 0.5 | Non-toxic |  |
| Oc1ccc(/N=N/c2ccc(O)cc2)cc1 | 3.4 | 1.3 |  |  |
| O=C(Nc1ccc(O)cc1)c1ccccc1 | 1.7 | 0.6 |  |  |
| O=C(Nc1ccc(O)cc1)c1ccc(O)cc1 | 1.9 | 0.7 |  |  |
| Oc1ccc(CCc2ccc(O)cc2)cc1 | 3.9 | 1 |  |  |
| Oc1ccc(/C=C/c2cc(O)cc(O)c2)cc1 [RESVERATROL] |  |  |  | 2.6 |
| Oc1ccc(/C=C/c2ccc(O)cc2)cc1 [TRANS-4,4'-DIHYDROXYSTILBENE] | 5.1 | 1.6 |  |  |
